Results: ChEMBL document CHEMBL2331325, “Antioxidant lignans and chromone glycosides from Eurya japonica” (J Nat Prod, 2013)

How the values were obtained:
[1] = system: Radical scavenging activity; assay: Antioxidant activity assessed as DPPH radical scavenging activity […]; type: functional
In short: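 Shaken in the dark at room temperature for 30 min, then absorbance read at 517 nm. Negative control without compound. ED50 taken as the concentration scavenging 50% of DPPH radicals.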

RAW264.7 [2] = assay: Inhibition of LPS-induced NO production in mouse RAW264.7 cells after 24 hrs at 20 ug/ml; type: functional; set-up: scale not given: the % may be the effect or the level left
[3] = Cytotoxicity against mouse RAW264.7 cells assessed as cell viability at 20 ug/ml after 24 hrs by MTT assay; type: cell-based; details: read-out: Activity
In short: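 Viability of RAW 264.7 cells measured by MTT after 24 h co-treatment with LPS (1000 ng/mL) and compound at 20 μg/mL. Compounds dissolved in DMSO and diluted in sterile PBS.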

RAW264.7 [4] = assay: Inhibition of LPS-induced NO production in mouse RAW264.7 cells after 24 hrs; type: functional, cell-based; details: RAW264.7, 24 h

Row | SMILES | ED50 [1] [µM] | Activity (RAW264.7 [2]) [%] | viability at 24 h, 20 ug/ml [3] [%] | IC50 (RAW264.7 [4]) [µM]
1 | O=C(/C=C/c1ccc(O)cc1)OC[C@H]1O[C@@H](OCCc2ccc(O)c(O)c2)[C@H](O)[C@@H](O)[C@@H]1O | 33 | – | – | –
2 | O=C1O[C@H]2[C@H](O)[C@@H](O)[C@H](CO)O[C@@H]2c2c1cc(O)c(O)c2O | > 100 | – | – | –
3 | COc1cc(CO)cc(OC)c1O[C@@H]1O[C@H](CO)[C@@H](O)[C@H](O)[C@H]1O | > 100 | – | – | –
4 | COc1cc([C@H]2c3c(cc(OC)c(O)c3OC)C[C@@H](CO[C@@H]3O[C@H](CO)[C@@H](O)[C@H](O)[C@H]3O)[C@@H]2CO)cc(OC)c1O | 37.6 | 39.22 | 101 | –
5 | CC[C@H](CC[C@@H](C)[C@H]1CC[C@H]2[C@@H]3CC=C4C[C@@H](O[C@@H]5O[C@H](CO)[C@@H](O)[C@H](O)[C@H]5O)CC[C@]4(C)[C@H]3CC[C@]12C)C(C)C | > 100 | – | – | –
6 | C=C(C)[C@@H]1CC[C@]2(C(=O)O)CC[C@]3(C)[C@H](CC[C@@H]4[C@@]5(C)CC[C@H](O)C(C)(C)[C@@H]5CC[C@]43C)[C@@H]12 [BETULINIC ACID] | > 100 | 56.19 | 60.3 | –
7 | O=C1c2c(O)cc(O)cc2O[C@H](c2ccc(O)c(O)c2)[C@@H]1O[C@@H]1OC[C@@H](O)[C@H](O)[C@H]1O | 26.6 | 35.32 | 108 | –
8 | COc1ccc(O[C@@H]2O[C@H](CO)[C@@H](O)[C@H](O)[C@H]2O)cc1OC | > 100 | – | – | –
9 | O=C1c2c(O)cc(O)cc2O[C@@H](c2ccc(O)c(O)c2)[C@H]1O[C@@H]1OC[C@@H](O)[C@H](O)[C@H]1O | 26.5 | 36.7 | 102 | –
10 | O=C1C=CC(O)(CCO[C@@H]2O[C@H](COC(=O)/C=C/c3ccc(O)cc3)[C@@H](O)[C@H](O)[C@H]2O)C=C1 | > 100 | – | – | –
11 | COc1cc(CCO)cc(OC)c1O[C@@H]1O[C@H](CO)[C@@H](O)[C@H](O)[C@H]1O | > 100 | – | – | –
12 | COc1cc([C@H]2c3cc(O)c(OC)cc3C[C@@H](CO)[C@@H]2CO[C@@H]2O[C@@H](C)[C@H](O)[C@@H](O)[C@H]2O)ccc1O [AVICULIN] | 44.8 | 39.68 | 112 | –
13 | O=C1c2c(O)cc(O)cc2O[C@@H](c2ccc(O)c(O)c2)[C@@H]1O[C@@H]1O[C@H](CO)[C@@H](O)[C@H](O)[C@H]1O | 36.2 | 35.78 | 105 | –
14 | COc1cc2c(c(OC)c1O)[C@H]1c3c(cc(OC)c(O)c3OC)OC[C@@H](C2)[C@H]1CO[C@@H]1O[C@H](CO)[C@@H](O)[C@H](O)[C@H]1O | 24.7 | 40.37 | 110 | –
15 | O=c1c(O[C@@H]2OC[C@@H](O)[C@H](O)[C@H]2O)coc2cc(O)cc(O)c12 | > 100 | 36.24 | 102 | –
16 | COc1cc2c(c(OC)c1O)[C@@H]1c3c(cc(OC)c(O)c3OC)OC[C@H](C2)[C@@H]1CO[C@@H]1O[C@H](CO)[C@@H](O)[C@H](O)[C@H]1O | 23.4 | 38.99 | 106 | –
17 | O=C1c2c(O)cc(O)cc2OC(c2ccc(O)c(O)c2)C1O[C@@H]1OC[C@@H](O)[C@H](O)[C@H]1O (single isomer, unassigned) | 25.2 | 37.84 | 107 | –
18 | COc1cc(CCCO)cc(OC)c1O[C@@H]1O[C@H](CO)[C@@H](O)[C@H](O)[C@H]1O | > 100 | – | – | –
19 | O=c1c(O[C@@H]2OC[C@H](O)[C@H](O)[C@H]2O)coc2cc(O)cc(O)c12 | 133 | 38.07 | 106 | –
20 | O=C1c2c(O)cc(O)cc2O[C@H](c2ccc(O)c(O)c2)[C@H]1O[C@@H]1O[C@H](CO)[C@@H](O)[C@H](O)[C@H]1O | 33.5 | 35.55 | 101 | –
21 | O=C1c2c(O)cc(O)cc2O[C@H](c2ccc(O)c(O)c2)[C@H]1O[C@@H]1OC[C@@H](O)[C@H](O)[C@H]1O | 30.4 | 33.26 | 105 | –
22 | O=c1c(O[C@@H]2O[C@H](CO)[C@@H](O)[C@H](O)[C@H]2O)coc2cc(O)cc(O)c12 | > 100 | 53.79 | 105 | –
23 | COc1cc(O[C@@H]2O[C@H](CO)[C@@H](O)[C@H](O)[C@H]2O)cc(O)c1OC | > 100 | – | – | –
24 | Cc1c(C)c2c(c(C)c1O)CC[C@@](C)(CCC[C@H](C)CCC[C@H](C)CCCC(C)C)O2 | 27.2 | – | – | –
25 | O=c1c(O)c(-c2ccc(O)c(O)c2)oc2cc(O)cc(O)c12 [QUERCETIN] | – | – | – | 1.3
26 | COc1cc([C@@H]2c3c(cc(OC)c(O)c3OC)C[C@H](CO)[C@H]2CO[C@@H]2O[C@H](CO)[C@@H](O)[C@H](O)[C@H]2O)cc(OC)c1O | 26.6 | 38.76 | 104 | –
27 | COc1cc(O[C@@H]2O[C@H](CO)[C@@H](O)[C@H](O)[C@H]2O)cc(OC)c1OC | > 100 | – | – | –
